Data set [1] has as its system Mus musculus. Kind of data set: Antiinflammatory activity in CF1 mouse assessed as inhibition of carrageenan-induced paw edema at 20 mg/kg, ip administered 3 hrs and 30 mins prior to carrageenan-challenge measured after 3 hrs (reference value: 0%). The class given is functional. As to conditions: route intraperitoneal. In general terms: The carrageenan paw model is a standard test of acute inflammation.

Data set [2] concerns Mus musculus. Kind of data set: Antiinflammatory activity in CF1 mouse assessed as increase in foot weight at 20 mg/kg, ip administered 3 hrs and 30 mins prior to carrageenan-challenge measured after 3 hrs (reference value: 97 +/- 10 mg). The class given is functional. Particulars: route intraperitoneal.
In data set [3] the test system is Mus musculus. Kind of data set: Antitumor activity against mouse EAC allografted in CF1 mouse assessed as host survival on day 7 at 20 mg/kg, ip qd for 7 days. On the set-up: dose 20 mg/kg. The class given is functional, organism-based.
Data set [4] concerns Mus musculus. As to the kind of experiment: Antitumor activity against mouse EAC allografted in CF1 mouse assessed as tumor growth inhibition at 20 mg/kg, ip qd for 7 days (reference value: 0%). The class given is functional. Particulars: 168 h, route intraperitoneal.
Data set [5] has as its system Mus musculus. Kind of data set: Antitumor activity against mouse P388 cells allografted in DBA/2 mouse assessed as tumor growth inhibition at 20 mg/kg, ip qd for 2 weeks (reference value: 100%). Particulars: route intraperitoneal. The class given is functional. The method in brief:
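DBA/2 male mice (20 g) implanted with 10^6 P-388 cells on day 0, then dosed ip at 20 mg/kg/day for 2 weeks. T/C computed by the NIH protocol; T/C ≥120 counted as significant. 5-Fluorouracil served as internal standard.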

In data set [6] the test system is Mus musculus. Kind of data set: Antitumor activity against mouse EAC allografted in CF1 mouse assessed as ascrit fluid volume at 20 mg/kg, ip qd for 7 days (reference value: 6.63 +/- 1.24 mL). Particulars: route intraperitoneal. The class given is functional.
In data set [7] the test system is Mus musculus. Kind of data set: Antitumor activity against mouse P388 cells allografted in DBA/2 mouse assessed as host survival on day 7 at 20 mg/kg, ip qd for 2 weeks. The class given is functional. As to conditions: route intraperitoneal. An outline of the steps:
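P388 leukemia in male DBA/2 mice (20 g): 10⁶ cells implanted on day 0. Compounds were given ip at 20 (mg/kg)/day for 2 weeks. Survival was expressed as T/C by the NIH protocol; T/C > 120 counted as significant. 5-Fluorouracil was the internal standard.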

For data set [8], the species on record is Mus musculus. As to the kind of experiment: Toxicity in CF1 mouse. The class given is organism-based. Particulars: in vivo.
For data set [9], the system named is Mus musculus. Kind of data set: Immunosuppressive activity in mouse splenic lymphocytes isolated from 25 mg/kg, ip on days 2,3 and 4 treated CF1 mouse assessed as reduction in sheep red blood cell antigen-induced plaque-forming response (reference value: 100%). On the set-up: scale not given: the % may be the effect or the level left. As to conditions: route intraperitoneal.

The subject of data set [10] is Mus musculus. As to the kind of experiment: Immunosuppressive activity in mouse splenic lymphocytes isolated from 0.1 mg, ip on days 2,3 and 4 treated CF1 mouse assessed as reduction in sheep red blood cell antigen-induced plaque-forming response (reference value: 100%). On the set-up: scale not given: the % may be the effect or the level left.
The nature of data set [11]: Acute toxicity in CF1 mouse. The class given is organism-based. Particulars: in vivo.
Data set [12] has as its system Mus musculus. As to the kind of experiment: Analgesic activity in CF1 mouse assessed as inhibition of acetic acid-induced pain measured for 10 mins at 2.5 mg/kg,ip administration 5 mins prior to test by […]. The class given is functional, organism-based. On the set-up: dose 2.5 mg/kg. (In general: Thermal pain tests record how soon the animal reacts.)

The subject of data set [13] is Mus musculus. Kind of data set: Analgesic activity in CF1 mouse assessed as inhibition of acetic acid-induced pain measured for 10 mins at 5 mg/kg,ip administration 5 mins prior to test by […]. The class given is functional, organism-based. On the set-up: dose 5 mg/kg.
Data set [14] deals with Mus musculus. As to the kind of experiment: Analgesic activity in CF1 mouse assessed as inhibition of acetic acid-induced writhing reflex measured for 10 mins at 20 mg/kg,ip administration 5 mins prior to test by […]. The class given is functional, organism-based. On the set-up: dose 20 mg/kg. On the technique in general: Writhing tests count abdominal constrictions after an irritant is injected.

Data set [15] relates to Rattus norvegicus. As to the kind of experiment: Antipyretic activity in Sprague-Dawley rat assessed as decrease in yeast/mycobacterium butyricum-induced increase temperature at 2.5 mg/kg, ip. Details: dose 2.5 mg/kg. The class given is functional, organism-based.
The test system of data set [16] is Rattus norvegicus. As to the kind of experiment: Antipyretic activity in Sprague-Dawley rat assessed as decrease in yeast/mycobacterium butyricum-induced increase temperature at 5 mg/kg, ip. The class given is functional, organism-based. On the set-up: dose 5 mg/kg.

Calls of active or inactive are those of the source. No cut-off for these calls is given here.

Turning to `N#CCOC(=O)CNC(=O)c1ccccc1`, the inhibition in vivo at 20 mg/kg in [1] worked out at 50%; in [4], 40.2%. Further, the Activity in data set [2] was 55 mg; in data set [6] it was 2.85 mL; in data set [8], “Non-toxic”. Also, in [3], the result was Active. The T/C in data set [5] stood at 109. The Survival in [7] stood at 10.5 days.

Turning to `CCC(C)C(NC(=O)c1ccccc1)C(=O)OCC#N` (stereo unspecified), the inhibition in vivo at 20 mg/kg came to 18% in data set [1] and 46.6% in data set [4]. For the same compound, the Activity in data set [2] is 89 mg; in data set [6], 2.97 mL; in data set [8], “Non-toxic”. Moreover, the T/C in data set [5] was determined as 122. Further, in [7], the Survival was determined as 11.8 days.

Take `N#CCOC(=O)CCNC(=O)c1ccccc1`: the figures for the inhibition in vivo at 20 mg/kg in data set [1] and in data set [4] were 31% and 11.6%, respectively. Further, the Activity in data set [2] is 75 mg; in data set [6], 4.96 mL; in data set [8], “Non-toxic”.

As to `N#CCOC(=O)[C@@H]1CCCN1C(=O)c1ccccc1`, the inhibition in vivo at 20 mg/kg in data set [1] stood at 39%; in data set [4], 59.3%. Moreover, the Activity in [2] is 67 mg; in data set [6] it was 2.93 mL; in data set [8], “Non-toxic”. Also, the T/C in data set [5] was 93. Also, the Survival in data set [7] was 9 days.

`N#CCOC(=O)CCCNC(=O)c1ccccc1`: the inhibition in vivo at 20 mg/kg in data set [1] was determined as 37%; in [4], 43.1%. Also, the results for the Activity in data set [2], in data set [6] and in data set [8] were 68 mg, 2.78 mL and “Non-toxic”, respectively. Besides, the T/C in [5] turned out to be 104. For the same compound, the Survival in data set [7] was found to be 10 days.

For `N[C@@H](Cc1ccc(N(CCCl)CCCl)cc1)C(=O)O` [MELPHALAN], the Activity turned out to be 100% in data set [9] and 51% in data set [10].

Consider `N#CCOC(=O)[C@H](Cc1ccccc1)NC(=O)c1ccccc1`, for which the values for the inhibition in vivo at 20 mg/kg in data set [1] and in data set [4] were 51% and 47%, respectively. Also, the Activity in [2] was 43 mg; in data set [6], 1.8 mL; in data set [8], “Non-toxic”.

In the case of `CC(NC(=O)c1ccccc1)C(=O)OCC#N` (stereo unspecified), the values for the inhibition in vivo at 20 mg/kg in data set [1] and in [4] were 25% and 43.3%, respectively. For the same compound, the Activity in data set [2] is 87 mg; in data set [6] it was 2.91 mL; in data set [8], “Non-toxic”. In data set [3], the outcome was Active. The T/C in data set [5] is 100. Also, the Survival in data set [7] is 9.7 days.

`Cc1ccc(S(=O)(=O)N[C@@H](Cc2ccccc2)C(=O)CCl)cc1` [TPCK] showed an LD50 in data set [11] of 210 µmol/kg. In addition, the inhibition in vivo at 20 mg/kg in [1] is 56%; in data set [4] it was 100%. Also, the Activity was found to be 31 mg in data set [2] and 0.01 mL in [6].

As to `CC(C)C[C@H](NC(=O)c1ccccc1)C(=O)OCC#N`, the inhibition in vivo at 20 mg/kg came out at 29% in [1] and 87.2% in [4]. Further, the Activity is 77 mg in [2], 0.8 mL in [6] and “Non-toxic” in [8]. In data set [5], the T/C turned out to be 117. The Survival in data set [7] is 11.3 days.

For `N#CCOC(=O)[C@H](Cc1ccccc1)NC(=O)[C@H](Cc1ccccc1)NC(=O)OCc1ccccc1`, the inhibition in vivo at 20 mg/kg in [1] turned out to be 30%; in data set [4], 43%. Besides, the Activity was 61 mg in data set [2], 2.1 mL in data set [6] and “Non-toxic” in data set [8].

As to `N#CCOC(=O)CCCCCNC(=O)c1ccccc1`, the inhibition in vivo at 20 mg/kg in [1] amounted to 40%; in [4], 45.2%. The Activity in data set [2] is 65 mg; in [6], 2.73 mL; in data set [8] it was “Non-toxic”. Further, the outcome in data set [3] was Active. Further, in data set [7], the Survival turned out to be 10.3 days.

On to `N#CCOC(=O)CCCCCNC(=O)OCc1ccccc1`, for which the inhibition in vivo at 20 mg/kg was found to be 28% in data set [1] and 54% in data set [4]. In addition, the Activity was 63 mg in data set [2], 1 mL in data set [6] and “Non-toxic” in data set [8]. Besides, in [3], the result was Active.

For the compound `CC(=O)N[C@@H](Cc1ccccc1)C(=O)OCC#N`, the inhibition in vivo at 20 mg/kg in data set [1] was 44%; in [4], 16%. Further, the Activity is 49 mg in [2], 3.9 mL in data set [6] and “Non-toxic” in data set [8]. Moreover, in [3], the outcome was Active.

As to `CC(C)C(NC(=O)c1ccccc1)C(=O)OCC#N` (stereo unspecified), the figures for the inhibition in vivo at 20 mg/kg in [1] and in data set [4] were 24% and 99.9%, respectively. Besides, the Activity in data set [2] is 82 mg; in [6], 0.07 mL; in [8] it was “Non-toxic”. The T/C in data set [5] turned out to be 109. The Survival in data set [7] worked out at 10.5 days.

With `C[C@H](NC(=O)c1ccccc1)C(=O)OCC#N`, the inhibition in vivo at 20 mg/kg in data set [1] was found to be 49%; in data set [4], 98.2%. Further, the Activity was 56 mg in data set [2], 0.1 mL in data set [6] and “Non-toxic” in data set [8]. In addition, the result in [3] was Active. Further, in data set [5], the T/C came out at 101. Moreover, in [7], the Survival worked out at 9.8 days.

In the case of `Sc1ncnc2nc[nH]c12` [MERCAPTOPURINE ANHYDROUS], in data set [3], the outcome was Active. In addition, the inhibition in vivo at 20 mg/kg in data set [4] came to 99.6%. Moreover, the Activity in data set [6] was found to be 0.7 mL.

As for `N#CCOC(=O)[C@H](Cc1ccccc1)NC(=O)OCc1ccccc1`, the inhibition in vivo at 20 mg/kg turned out to be 55% in data set [1] and 99.9% in data set [4]. For the same compound, the outcome in [12], in [13], in data set [15] and in data set [16] was inactive. The Activity in data set [2] is 39 mg; in data set [6] it was 0.2 mL; in [9], 86%; in [8], “Non-toxic”. The outcome in data set [3] was Active. In data set [5], the T/C turned out to be 68. The inhibition entry in data set [14] is “Active”. Besides, the Survival in data set [7] turned out to be 6.6 days.

On to `N#CCOC(=O)[C@H](Cc1ccc(O)cc1)NC(=O)c1ccccc1`, for which the results for the inhibition in vivo at 20 mg/kg in [1] and in data set [4] were 41% and 42.3%, respectively. Further, the Activity in data set [2] was 75 mg; in [6] it was 1.98 mL; in data set [8] it was “Non-toxic”. The T/C in [5] worked out at 113. Further, the Survival in data set [7] worked out at 11.3 days.

With `N#CCOC(=O)CNC(=O)OCc1ccccc1`, the inhibition in vivo at 20 mg/kg in [1] was 45%; in [4] it was 29%. The Activity was 48 mg in [2], 2.2 mL in data set [6], 58% in data set [9] and “Non-toxic” in data set [8]. The result in [3] was Active.

In the case of `O=c1[nH]cc(F)c(=O)[nH]1` [FLUOROURACIL], in [5], the T/C was 186. In [7], the Survival came to 18 days.

`N#CCOC(=O)C(Cc1ccccc1)NC(=O)OCc1ccccc1` (stereo unspecified): the inhibition in vivo at 20 mg/kg is 38% in [1] and 86% in [4]. Also, the Activity was 54 mg in data set [2], 0.4 mL in [6] and “Non-toxic” in data set [8]. The result in data set [3] was Active.

On to `Cc1ccc(S(=O)(=O)N[C@@H](Cc2ccccc2)C(=O)OCC#N)cc1`, for which the inhibition in vivo at 20 mg/kg in data set [1] came out at 21%; in [4], 97%. Besides, the figures for the Activity in data set [2], in data set [6] and in [8] were 69 mg, 0.4 mL and “Non-toxic”, respectively. Also, in [5], the T/C turned out to be 94. For the same compound, the Survival in [7] worked out at 9.1 days.

Broadly, the inhibition in vivo is the share of the control response that was lost under treatment. The LD50 is the dose expected to kill half of the subjects tested.

The values are drawn from ChEMBL document CHEMBL3244350, “Antitumor and antiinflammatory agents: N-benzoyl-protected cyanomethyl esters of amino acids” (J Med Chem, 1979).
